LANA-H2A inh: blockers of LANA interaction with H2A/H2B – biochemical, FP readout, HTS, primary screen | cell-free LANA-H2A/H2B peptide, fluorescence polarization | inhibition, % (no concentration beside the values) | Protein LANA1 (Human herpesvirus 8 type P (isolate GK18)), Q9QR71 | 0.6% of 320,000 active; in the data active = inhibition mostly above about 10%, no sharp cut-off; inactive = mostly below about 6.7%
Target sequence (Q9QR71 whole entry, looked up): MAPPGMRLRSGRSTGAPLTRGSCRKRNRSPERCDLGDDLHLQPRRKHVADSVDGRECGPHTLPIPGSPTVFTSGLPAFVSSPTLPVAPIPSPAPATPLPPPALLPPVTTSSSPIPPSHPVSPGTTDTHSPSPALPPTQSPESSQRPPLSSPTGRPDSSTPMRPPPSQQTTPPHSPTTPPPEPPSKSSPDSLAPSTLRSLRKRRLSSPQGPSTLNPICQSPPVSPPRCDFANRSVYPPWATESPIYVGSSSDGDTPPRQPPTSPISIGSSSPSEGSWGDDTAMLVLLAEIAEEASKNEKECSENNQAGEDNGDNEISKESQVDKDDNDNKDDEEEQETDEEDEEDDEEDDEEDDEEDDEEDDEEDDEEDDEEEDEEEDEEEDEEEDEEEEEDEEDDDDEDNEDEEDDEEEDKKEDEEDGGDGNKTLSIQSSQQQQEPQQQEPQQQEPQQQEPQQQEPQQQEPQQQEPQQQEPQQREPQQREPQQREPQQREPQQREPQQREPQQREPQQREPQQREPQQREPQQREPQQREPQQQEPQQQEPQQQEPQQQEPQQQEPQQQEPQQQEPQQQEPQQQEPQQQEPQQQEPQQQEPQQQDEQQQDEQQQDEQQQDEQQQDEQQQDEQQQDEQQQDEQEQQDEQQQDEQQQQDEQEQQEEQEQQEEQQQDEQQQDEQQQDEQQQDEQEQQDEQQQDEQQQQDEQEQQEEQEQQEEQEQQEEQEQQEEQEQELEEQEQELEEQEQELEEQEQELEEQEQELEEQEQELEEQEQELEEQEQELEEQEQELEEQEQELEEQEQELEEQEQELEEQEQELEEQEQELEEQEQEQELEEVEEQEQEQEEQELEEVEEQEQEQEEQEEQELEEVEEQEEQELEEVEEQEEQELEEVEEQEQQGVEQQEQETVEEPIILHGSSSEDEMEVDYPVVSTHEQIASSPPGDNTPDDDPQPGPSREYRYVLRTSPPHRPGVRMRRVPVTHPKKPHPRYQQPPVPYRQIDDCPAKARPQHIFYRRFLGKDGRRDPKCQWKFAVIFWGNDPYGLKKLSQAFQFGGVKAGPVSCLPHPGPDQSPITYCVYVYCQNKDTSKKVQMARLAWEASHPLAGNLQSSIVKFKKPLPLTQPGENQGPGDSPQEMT
RanGTP-Imp inh: inhibitors of RanGTP-importin-beta interaction, primary screen, biochemical, FRET, CFP-Ran, YFP-importin-beta, homogeneous; Ran GTPase (GTP-bound) - importin-beta complex; cell-free CFP-Ran/YFP-importin-beta FRET ratio; inhibition, % (test concentration not listed); 1.1% of 300,000 active;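 active = more than half of the replicate wells show a fall in the fluorescence ratio signal beyond about 16%, limit read from the data, passing the limit was not always enough; inconclusive = exactly half of the replicate wells pass the set limit; inactive = fewer than half of replicates pass the limit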;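 also: 0% = DMSO wells and 100% = Ran loaded with GDP instead of GTP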
Runt-CBFb FRET: inhibitors of RUNX1 Runt–CBFb binding, primary screen, biochemical, FRET, Cerulean-Runt, Venus-CBFb, uHTS; inhibition, % at 20 µM; Runt-related transcription factor 1 (Homo sapiens) + Core-binding factor subunit beta …; Cerulean-Runt/Venus-CBFb FRET ratio 530/480, 1 h; 0.46% of 220,000 active; AID 1496, 2009;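 active = inhibition over about 50% at 20 µM in the single-dose screen, limit read from the data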;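 also: 0% = DMSO wells and 100% = excess unlabeled CBFb competitor control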
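Schedule: protein complex preformed 1 h, compound exposure 1 h, room temperature, dark; test system: Cerulean-labeled Runt domain protein; amount: 100 nM per protein; buffer or medium: Tris 50 mM pH 7.5, KCl, K2SO4, 0.01% BSA; read-out: loss of energy transfer signal; detection: FRET fluorescence; controls: 5 µM unlabeled CBFb as full-inhibition high control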
Runt-SMMHC FRET: inhibitors of RUNX1 Runt–CBFb-SMMHC binding, primary screen, biochemical, FRET, Cerulean-Runt, Venus-CBFb-SMMHC, uHTS | inhibition, % at 20 µM | Cerulean-Runt/Venus-CBFb-SMMHC FRET ratio 530/480, 1 h | Runt-related transcription factor 1 (Homo sapiens) + Core-binding factor subunit beta … | 0.74% of 220,000 active;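 active = mean inhibition across duplicate retests at 20 µM reaching about 50%, limit read from the data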;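 also: 0% = DMSO wells and 100% = wells with excess untagged CBFb-SMMHC; inhibitors lower the FRET ratio by blocking Runt binding to CBFb-SMMHC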
CaV13 FRET inh: Primary screen for inhibitors of IQ motif and Ca2+-dependent inactivation inhibitor domain binding in CACNA1D, Förster resonance energy transfer in living cells, … | HEK cells, CFP/YFP FRET ICDI-IQ, plate reader, 10 min; percent FRET-ratio fall versus neutral wells | inhibition, % at 12.3 µM | 0.098% of 340,000 active;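 active = mean replicate inhibition of at least 30% and at least 1% of replicates passing that level; inconclusive = only one of the two criteria is met; inactive = neither criterion is met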;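 also: 0% = median of the neutral control wells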
HDAC3 inhib: HDAC3 deacetylase inhibitors, primary screen, biochemical, fluorescence, cell-free homogeneous; inhibition, % at 8.3 µM; AID 2718, 2010; 0.15% of 320,000 active; recombinant HDAC3, fluorogenic peptide/trypsin coupled; in the data active = inhibition above about 26%, passing the limit was not always enough; inconclusive = no clear call, values can overlap the other calls
Numbers without * were called inactive; i = inactive; ? = inconclusive; · = no result given; + = active, no number; ! = not active in a repeat. Compounds with a hit are over-represented: about 1.9% of the library has one in this group of screens.

SMILES	LANA-H2A inh	RanGTP-Imp inh	Runt-CBFb FRET	Runt-SMMHC FRET	CaV13 FRET inh	HDAC3 inhib
Cc1c(C(=O)NCCN(C)C)oc2ccc(S(=O)(=O)N3CCC4(CC3)OCCO4)cc12	-2	23*	·	·	-3	-4
CNC(=O)c1cc2c(=O)n3cc(C)ccc3nc2n(C(C)C)c1=N	1	181*	11	41	·	i
CCOC(=O)c1cnn(CCOC(=O)c2cccs2)c1NC(=O)c1cccs1	·	·	0	1	-5	·
CCn1cnc2cc(NCc3ccc(Br)cc3)ccc21	4	?	·	·	-5	-3
O=C(Cn1cnc2c(nnn2-c2ccc(F)cc2)c1=O)N1CCCC1	1	-1	1	-3	-4	-1
Cc1ccccc1C1CC(c2ccc(Br)cc2)Nc2nc(N)nn21 (stereo not given)	17*	3	·	-1	-7	2
COC(=O)c1cn(Cc2c(C)cc(C)cc2C)nn1	-1	-2	-2	-1	-3	-4
c1coc(CNc2c3c(nc4ccccc24)CCC3)c1	0	79*	12	44	-6	-4
Cc1cc(=O)oc2c(CN3CCCC3)c(O)ccc12	0	9	·	·	-12	-268
O=C1COc2ccc(C(=O)/C=C/c3ccccc3)cc2N1	4	1	0	4	-10	4
CCCOC(=O)c1ccc(O)cc1	4	2	·	·	·	0
Cc1c(Cc2ccccc2)c(=O)oc2c(CN(C)C)c(O)c(Cl)cc12	5.7*	71*	126*	90*	-1	-114
Cc1ccc(N(CC(=O)N/N=C/c2ccc(OCC(N)=O)cc2)S(C)(=O)=O)cc1Cl	0	1	0	-2	-4	1
CCOc1ccc(N(CC(=O)NC2CCCC2)C(=O)CCCC(=O)Nc2ccccn2)cc1	3	0	-2	2	-4	2
CCc1cc(CNC(=O)C2CCC(=O)N(Cc3ccc(Cl)cc3)C2)on1 (stereo not given)	3	8	·	·	-4	-5
O=C(Nc1nc(-c2ccccc2)cs1)C1c2ccccc2Oc2ccccc21	46*	1	1	-1	-7	2
Cc1ncc(CO)c(/C=N/NC(=O)c2cc(Br)ccc2O)c1O	-3	2	1	-25	-5	16
NC(=O)NC(=O)CC1S/C(=N/N=C/c2ccccc2)NC1=O (stereo not given)	2	1	0	-2	8	7
O=C(CCc1ccccc1)Nc1ccccc1C(F)(F)F	32*	4	-1	-1	-4	2
COc1ccc(C(=O)n2c(-c3ccco3)nc3ccccc32)cc1	0	1	39	26	-6	43*
O=Cc1c(N2CCN(c3ccccc3)CC2)nc2ccccn2c1=O	3	-3	-1	-1	-3	1
O=C1CCC(=O)c2ccc3c4c(ccc1c24)CC3	·	·	·	·	-6	·
O=C(CSC1=NCCS1)c1ccc(Cl)cc1	-1	0	10	3	·	72*
Cc1ccc2c(c1)nnn2C1CCN(S(=O)(=O)c2ccc(C(=O)N3C(C)CCCC3C)cc2)CC1 (stereo not given)	0	0	-2	-4	-9	-1
Cc1cc(-c2ccc(N3C(=O)CCC3=O)c(C)c2)ccc1N1C(=O)CCC1=O	3	6	-2	-4	·	0
SMILES	LANA-H2A inh	RanGTP-Imp inh	Runt-CBFb FRET	Runt-SMMHC FRET	CaV13 FRET inh	HDAC3 inhib
COc1ccc(N2CCN(C(=O)CS(=O)Cc3nc(-c4ccc(OC)c(OC)c4)oc3C)CC2)cc1 (stereo not given)	16*	1	·	·	-6	-7
Cn1ccnc1SCC(=O)c1ccc(C#N)cc1	3	3	·	·	-3	36*
O=C(NC(=S)Nc1ccccc1Cl)c1cncc(Br)c1	5	?	·	·	-2	-6
Nc1nnc(-c2cccc(Cl)c2Cl)c(N)n1	11*!	0	-1	-1	-4	5
N#C/C(=C\c1ccc(-c2ccc(C(=O)O)cc2)o1)C(=O)NCC1CCCO1 (stereo not given)	5	30*	14	29	·	-2
O=C(COc1ccc(Cl)cc1)NNC(=O)c1ccc2c(=O)n3c(nc2c1)CCC3	-2	-3	·	·	-5	4
O=C(N/N=C/c1cccs1)C(=O)N1CCCC1	15*	6	3	-2	-6	5
CCN1CC=C2C(C#N)=C(N)C(C#N)(C#N)C(c3cc(Cl)ccc3Cl)C2C1 (stereo not given)	13	56*	73*	65*	-5	-15
O=C(NCc1ccccc1Cl)c1csc(COCCO)n1	·	·	·	·	-5	·
COC(=O)[C@H]1[C@H]2C[C@H]3c4[nH]c5ccccc5c4CCN3C[C@H]2CC[C@@H]1O	-3	43*	·	·	-5	3
CCOC(=O)NCCOC(=O)Nc1ccc(Cl)cc1	-9	-2	2	-4	-18	3
Cc1ccccc1S(=O)(=O)c1cc(C#N)c(=O)[nH]c1N	-1	6	87*	134*	2	-11
CCCCOc1ccc(/C=C2/Sc3ccccc3C2=O)cc1	-17	14	-2	-12	-4	0
O=C(Nc1ccc(Cl)cc1)c1cc2nc(-c3ccco3)cc(C(F)(F)F)n2n1	1	4	-5	-23	·	-5
COCCn1c(=S)[nH]c2cc(C(=O)NCc3ccccc3)ccc2c1=O	·	·	·	·	23	·
CC1=C(C#N)C(=O)N(C)C(C)(C)C1	0	-4	1	2	-4	-4
CC(=O)N1CCc2c(sc(NC(=O)Cc3ccc(F)cc3)c2C(N)=O)C1	0	8	·	·	-7	-1
CCN(C(=O)CSc1nc2ccccc2o1)c1c(N)n(Cc2ccccc2)c(=O)[nH]c1=O	0	2	·	·	-6	0
COc1ccccc1/C=C/C=N/Nc1cccc(C(=O)O)c1	6	76*	·	·	-4	3
COc1cc2c(C(=O)NCc3ccc4c(c3)OCO4)cn(CC(C)C)c(=O)c2cc1OC	-3	1	-2	-5	·	-3
CC(O)CNc1cnccn1 (stereo not given)	5	?	1	0	-5	-7
Cc1ccc(-c2cc(-c3ccc(Cl)cc3)c(C#N)c(N)n2)o1	4	16*	34	33	-12	-2

Assay outcomes deposited in PubChem BioAssay by several laboratories.
